Assay [1] has as its target T1, IgG receptor FcRn large subunit p51 (Homo sapiens, UniProt P55899). Briefly: Ratio of RF-Pen-TGHF-valerolactam-NMeLeu-YPC IC50 to compound IC50 for soluble human FcRn.
For assay [2], the system named is Mus musculus. The assay can be described thus: Increase in human IgG catabolism in iv dosed endogenous FcRn/beta2m gene knockout TG32B transgenic mouse harboring human FcRn administered QD for 4 consecutive days measured after 24 hrs by ELISA. It is filed as functional, organism-based. The method, boiled down: (§1)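 TG32B mice (muFcRn−/−, muβ2m−/−, huFcRn+/+, huβ2m+/+), 4 per group, got 500 mg/kg hIgG (pooled subtypes) iv at 0 h. Peptide or vehicle (20 mM sodium acetate, pH 5) was given iv at 24, 48, 72 and 96 h. Blood was taken before each injection and at 30, 120 and 168 h. Serum hIgG was measured by ELISA: goat anti-hIgG(Fab) capture, goat anti-hIgG(Fc)-HRP detection.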
For orientation: ELISA stands for enzyme-linked immunosorbent assay.

Assay [3] concerns the target T1, IgG receptor FcRn large subunit p51. The assay can be described thus: Ratio of RF-Pen-TGHFG-Sar-NMeLeu-YPC IC50 to compound IC50 for soluble human FcRn.
Assay [4] has as its system Mus musculus. The assay can be described thus: Increase in human IgG catabolism in endogenous FcRn/beta2m gene knockout TG32B transgenic mouse harboring human FcRn at 2.5 mg/kg, iv QD for 4 consecutive days measured after 24 hrs by ELISA. It is filed as functional, organism-based. Set-up: dose 2.5 mg/kg. The method, boiled down: as §1
The target in assay [5] is T1, IgG receptor FcRn large subunit p51. The assay can be described thus: Inhibition of IgG binding to soluble human FcRn after 2 hrs by competition ELISA.
For assay [6] the target is unchanged. Briefly: Ratio of QRF-Asp-TGHFGGLYP-Lys-NGP IC50 to compound IC50 for soluble human FcRn.
Assay [7] shares this target. The assay can be described thus: Ratio of RF-Pen-NMeAla-GHF-X-NMeLeu-YPC IC50 to compound IC50 for soluble human FcRn.
Assay [8] relates to Mus musculus. Briefly: Increase in human IgG catabolism in endogenous FcRn/beta2m gene knockout TG32B transgenic mouse harboring human FcRn at 1 mg/kg, iv QD for 4 consecutive days measured after 24 hrs by ELISA. Set-up: dose 1 mg/kg. It is filed as functional, organism-based. The method, boiled down: as §1
The target in assay [9] is T1, IgG receptor FcRn large subunit p51. The assay can be described thus: Ratio of RFCTGHFGGLYPC IC50 to compound IC50 for soluble human FcRn.
The test system of assay [10] is Mus musculus. The assay can be described thus: Increase in human IgG catabolism in endogenous FcRn/beta2m gene knockout TG32B transgenic mouse harboring human FcRn at 5 mg/kg, iv QD for 4 consecutive days measured after 24 hrs by ELISA. It is filed as functional, organism-based. Set-up: dose 5 mg/kg. Summed up:
as §1

Assay [11] has as its target T1, IgG receptor FcRn large subunit p51. Briefly: Ratio of RF-Pen-TG-4GuPhe-G-Sar-NMeLeu-YPC IC50 to compound IC50 for soluble human FcRn.

pIC50: −log10 of the molar value. Activity calls are given as the source filed them. No cut-off for these calls is given here. Numbered stars: 1 amine (or outer) side, 2 acyl side, 3 side chain; on linkers, the order of the positions; unused ones are H or OH. Bridge positions count the residues as written; N and C are the ends. Square brackets hold non-standard residues; d marks the D form. Peptide text beside a SMILES is read from it. I, II: the chains in the order shown. Phe(4-guanidino) = N=C(N)Nc1ccc(C[C@H](N)C(=O)O)cc1; X1 = O=C(C(=O)[*:2])[C@H](Cc1ccc(O)cc1)N[*:1]; NHCH2CH2N(Me)CH2CO = CN(CCN[*:1])CC(=O)[*:2]; NMeL = CN[C@@H](CC(C)C)C(=O)O; Pen = CC(C)(S)[C@H](N)C(=O)O; Suc = O=C(CCC(=O)[*:2])[*:1]; X4 = O=C(CSCC(=O)[*:2])[*:1]; Sar = CNCC(=O)O

T1 sequence (P55899 whole entry): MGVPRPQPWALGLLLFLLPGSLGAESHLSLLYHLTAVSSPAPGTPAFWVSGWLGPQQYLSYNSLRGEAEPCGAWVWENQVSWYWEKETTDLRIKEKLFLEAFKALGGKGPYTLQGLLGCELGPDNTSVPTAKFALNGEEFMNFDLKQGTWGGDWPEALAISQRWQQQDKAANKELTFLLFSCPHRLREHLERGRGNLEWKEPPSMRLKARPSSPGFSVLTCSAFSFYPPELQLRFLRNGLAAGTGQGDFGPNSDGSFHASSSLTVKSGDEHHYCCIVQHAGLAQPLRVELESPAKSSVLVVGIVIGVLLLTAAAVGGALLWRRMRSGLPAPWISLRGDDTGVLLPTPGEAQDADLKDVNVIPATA

Turning to `CC(C)C[C@H]1C(=O)N[C@@H](Cc2ccc(O)cc2)C(=O)C(=O)N2CCC[C@H]2C(=O)N[C@H](C(N)=O)CSSC(C)(C)[C@H](NC(=O)[C@H](Cc2ccccc2)NC(=O)[C@H](CCCNC(=N)N)NC(=O)CCC(=O)NCCN(C)CC(=O)N[C@@H](CCCNC(=N)N)C(=O)N[C@@H](Cc2ccccc2)C(=O)N[C@@H]2C(=O)N[C@@H]([C@@H](C)O)C(=O)NCC(=O)N[C@@H](Cc3c[nH]cn3)C(=O)N[C@@H](Cc3ccccc3)C(=O)N[C@H]3CCCN(CC(=O)N(C)[C@@H](CC(C)C)C(=O)N[C@@H](Cc4ccc(O)cc4)C(=O)C(=O)N4CCC[C@H]4C(=O)N[C@H](C(N)=O)CSSC2(C)C)C3=O)C(=O)N[C@@H]([C@@H](C)O)C(=O)NCC(=O)N[C@@H](Cc2c[nH]cn2)C(=O)N[C@@H](Cc2ccccc2)C(=O)N[C@H]2CCCN(CC(=O)N1C)C2=O`, the Ratio IC50 in assay [1] came to 110. For the same compound, the result in [2] was Active.
The term pIC50 denotes −log10 of the IC50, conventionally taken in molar units. As to `CC(C)C[C@H]1C(=O)N[C@@H](Cc2ccc(O)cc2)C(=O)C(=O)N2CCC[C@H]2C(=O)N[C@H](C(N)=O)CSSC(C)(C)[C@H](NC(=O)[C@H](Cc2ccccc2)NC(=O)[C@H](CCCNC(=N)N)NC(=O)CN(C)CCNC(=O)CCC(=O)N[C@@H](CCCNC(=N)N)C(=O)N[C@@H](Cc2ccccc2)C(=O)N[C@@H]2C(=O)N[C@@H]([C@@H](C)O)C(=O)NCC(=O)N[C@@H](Cc3c[nH]cn3)C(=O)N[C@@H](Cc3ccccc3)C(=O)NCC(=O)N(C)CC(=O)N(C)[C@@H](CC(C)C)C(=O)N[C@H](Cc3ccc(O)cc3)C(=O)C(=O)N3CCC[C@H]3C(=O)N[C@H](C(N)=O)CSSC2(C)C)C(=O)N[C@@H]([C@@H](C)O)C(=O)NCC(=O)N[C@@H](Cc2c[nH]cn2)C(=O)N[C@@H](Cc2ccccc2)C(=O)NCC(=O)N(C)CC(=O)N1C`, the Ratio IC50 in assay [3] turned out to be 200. For the same compound, in assay [4], the outcome was Active. This compound showed a pIC50 in assay [5] of 8.59.
Regarding `CC(C)C[C@H]1C(=O)N[C@@H](Cc2ccc(O)cc2)C(=O)C(=O)N2CCC[C@H]2C(=O)N[C@H](C(=O)N[C@@H](CC(N)=O)C(=O)NCC(=O)N2CCC[C@H]2C(N)=O)CCCCNC(=O)C[C@H](NC(=O)[C@H](Cc2ccccc2)NC(=O)CSCC(=O)N[C@@H](CCC(N)=O)C(=O)N[C@@H](CCCNC(=N)N)C(=O)N[C@@H](Cc2ccccc2)C(=O)N[C@H]2CC(=O)NCCCC[C@@H](C(=O)N[C@@H](CC(N)=O)C(=O)NCC(=O)N3CCC[C@H]3C(N)=O)NC(=O)[C@@H]3CCCN3C(=O)C(=O)[C@H](Cc3ccc(O)cc3)NC(=O)[C@H](CC(C)C)N(C)C(=O)CN(C)C(=O)CNC(=O)[C@H](Cc3ccccc3)NC(=O)[C@H](Cc3c[nH]cn3)NC(=O)CNC(=O)[C@H]([C@@H](C)O)NC2=O)C(=O)N[C@@H]([C@@H](C)O)C(=O)NCC(=O)N[C@@H](Cc2c[nH]cn2)C(=O)N[C@@H](Cc2ccccc2)C(=O)NCC(=O)N(C)CC(=O)N1C` (I: QRFDTGHFG[Sar][NMeL][X1]PKNGP-NH2 / II: FDTGHFG[Sar][NMeL][X1]PKNGP-NH2; lactam I:4-I:14, II:2-II:12; linker I:N-II:N via X4), in [6], the Ratio IC50 turned out to be 38. Further, in [5], the negative logarithm of the IC50 (pIC50) is 6.24.
On to `CC(C)C[C@H]1C(=O)N[C@@H](Cc2ccc(O)cc2)C(=O)C(=O)N2CCC[C@H]2C(=O)N[C@H](C(N)=O)CSSC(C)(C)[C@H](NC(=O)[C@H](Cc2ccccc2)NC(=O)[C@H](CCCNC(=N)N)NC(=O)CCC(=O)NCCN(C)CC(=O)N[C@@H](CCCNC(=N)N)C(=O)N[C@@H](Cc2ccccc2)C(=O)N[C@@H]2C(=O)N(C)[C@@H](C)C(=O)NCC(=O)N[C@@H](Cc3c[nH]cn3)C(=O)N[C@@H](Cc3ccccc3)C(=O)N[C@H]3CCCN(CC(=O)N(C)[C@@H](CC(C)C)C(=O)N[C@@H](Cc4ccc(O)cc4)C(=O)C(=O)N4CCC[C@H]4C(=O)N[C@H](C(N)=O)CSSC2(C)C)C3=O)C(=O)N(C)[C@@H](C)C(=O)NCC(=O)N[C@@H](Cc2c[nH]cn2)C(=O)N[C@@H](Cc2ccccc2)C(=O)N[C@H]2CCCN(CC(=O)N1C)C2=O`, for which, in assay [7], the Ratio IC50 stood at 61. Further, the result in assay [8] was Active. The compound further had a pIC50 in [5] of 7.74.
`CC(C)C[C@@H]1NC(=O)CNC(=O)CNC(=O)[C@H](Cc2ccccc2)NC(=O)[C@H](Cc2c[nH]cn2)NC(=O)CNC(=O)[C@H]([C@@H](C)O)NC(=O)[C@@H](NC(=O)[C@H](Cc2ccccc2)NC(=O)[C@H](CCCNC(=N)N)NC(=O)CCC(=O)NCCN(C)CC(=O)N[C@@H](CCCNC(=N)N)C(=O)N[C@@H](Cc2ccccc2)C(=O)N[C@H]2CSSC[C@@H](C(N)=O)NC(=O)[C@@H]3CCCN3C(=O)C(=O)[C@H](Cc3ccc(O)cc3)NC(=O)[C@H](CC(C)C)NC(=O)CNC(=O)CNC(=O)[C@H](Cc3ccccc3)NC(=O)[C@H](Cc3c[nH]cn3)NC(=O)CNC(=O)[C@H]([C@@H](C)O)NC2=O)CSSC[C@@H](C(N)=O)NC(=O)[C@@H]2CCCN2C(=O)C(=O)[C@H](Cc2ccc(O)cc2)NC1=O`: in assay [9], the Ratio IC50 was determined as 12.
On to `CC(C)C[C@H]1C(=O)N[C@@H](Cc2ccc(O)cc2)C(=O)C(=O)N2CCC[C@H]2C(=O)N[C@H](C(N)=O)CCCCNC(=O)C[C@H](NC(=O)[C@H](Cc2ccccc2)NC(=O)[C@H](CCCNC(=N)N)NC(=O)CCC(=O)NCCN(C)CC(=O)N[C@@H](CCCNC(=N)N)C(=O)N[C@@H](Cc2ccccc2)C(=O)N[C@H]2CC(=O)NCCCC[C@@H](C(N)=O)NC(=O)[C@@H]3CCCN3C(=O)C(=O)[C@H](Cc3ccc(O)cc3)NC(=O)[C@H](CC(C)C)N(C)C(=O)CN(C)C(=O)CNC(=O)[C@H](Cc3ccccc3)NC(=O)[C@H](Cc3c[nH]cn3)NC(=O)CNC(=O)[C@H]([C@@H](C)O)NC2=O)C(=O)N[C@@H]([C@@H](C)O)C(=O)NCC(=O)N[C@@H](Cc2c[nH]cn2)C(=O)N[C@@H](Cc2ccccc2)C(=O)NCC(=O)N(C)CC(=O)N1C` (I: [NHCH2CH2N(Me)CH2CO]RFDTGHFG[Sar][NMeL][X1]PK-NH2 / II: RFDTGHFG[Sar][NMeL][X1]PK-NH2; lactam I:4-I:14, II:3-II:13; linker I:N-II:N via Suc), for which the result in [10] was Active. The same compound had a negative-log IC50 (pIC50) in assay [5] of 7.30.
`CC(C)C[C@H]1C(=O)N[C@@H](Cc2ccc(O)cc2)C(=O)C(=O)N2CCC[C@H]2C(=O)N[C@H](C(N)=O)CSSC(C)(C)[C@H](NC(=O)[C@H](Cc2ccccc2)NC(=O)[C@H](CCCNC(=N)N)NC(=O)CCC(=O)N[C@@H](CCCNC(=N)N)C(=O)N[C@@H](Cc2ccccc2)C(=O)N[C@@H]2C(=O)N[C@@H]([C@@H](C)O)C(=O)NCC(=O)N[C@@H](Cc3ccc(NC(=N)N)cc3)C(=O)NCC(=O)N(C)CC(=O)N(C)[C@@H](CC(C)C)C(=O)N[C@@H](Cc3ccc(O)cc3)C(=O)C(=O)N3CCC[C@H]3C(=O)N[C@H](C(N)=O)CSSC2(C)C)C(=O)N[C@@H]([C@@H](C)O)C(=O)NCC(=O)N[C@@H](Cc2ccc(NC(=N)N)cc2)C(=O)NCC(=O)N(C)CC(=O)N1C` (I: RF[Pen]TG[Phe(4-guanidino)]G[Sar][NMeL][X1]PC-NH2 / II: RF[Pen]TG[Phe(4-guanidino)]G[Sar][NMeL][X1]PC-NH2; disulfide I:3-I:12, II:3-II:12; linker I:N-II:N via Suc): in assay [11], the Ratio IC50 was 50. Besides, the outcome in [8] was Active.
As for `CC(C)C[C@H]1C(=O)N[C@@H](Cc2ccc(O)cc2)C(=O)C(=O)N2CCC[C@H]2C(=O)N[C@H](C(N)=O)CSSC(C)(C)[C@H](NC(=O)[C@H](Cc2ccccc2)NC(=O)[C@H](CCCNC(=N)N)NC(=O)CCC(=O)N[C@@H](CCCNC(=N)N)C(=O)N[C@@H](Cc2ccccc2)C(=O)N[C@@H]2C(=O)N[C@@H]([C@@H](C)O)C(=O)NCC(=O)N[C@@H](Cc3c[nH]cn3)C(=O)N[C@@H](Cc3ccccc3)C(=O)NCC(=O)N(C)CC(=O)N(C)[C@@H](CC(C)C)C(=O)N[C@@H](Cc3ccc(O)cc3)C(=O)C(=O)N3CCC[C@H]3C(=O)N[C@H](C(N)=O)CSSC2(C)C)C(=O)N[C@@H]([C@@H](C)O)C(=O)NCC(=O)N[C@@H](Cc2c[nH]cn2)C(=O)N[C@@H](Cc2ccccc2)C(=O)NCC(=O)N(C)CC(=O)N1C`, in assay [3], the Ratio IC50 came to 220. The outcome in [4], in assay [10], in assay [8] and in assay [2] was Active.
